According to ChEMBL document CHEMBL4251655 (Eur J Med Chem, 2018):
Converted amounts (≈) assume the structure as drawn. The source made the active and inactive calls. The rule behind the calls is not given here.

Tests used:
[1] = Thermodynamic solubility of the compound at pH 7.4; assay type: physicochemical; settings: buffer, read-out: Therm_solubility
[2] = Oral bioavailability in rat at 1 mg/kg administered via gavage; assay type: ADME, organism-based; settings: in vivo
Summary of the method: (§1)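 Rat, oral dosing as a solution.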

[3] = Clearance in rat hepatocytes assessed per million cells; assay type: ADME, cell-based, Hepatocyte
[4] = target: T1, Serine/threonine-protein kinase Nek2 (Homo sapiens) (UniProt P51955); experiment: Inhibition of recombinant human full length His-tagged NEK2 expressed in baculovirus expression system at 1 uM relative to control
T1 sequence (whole entry): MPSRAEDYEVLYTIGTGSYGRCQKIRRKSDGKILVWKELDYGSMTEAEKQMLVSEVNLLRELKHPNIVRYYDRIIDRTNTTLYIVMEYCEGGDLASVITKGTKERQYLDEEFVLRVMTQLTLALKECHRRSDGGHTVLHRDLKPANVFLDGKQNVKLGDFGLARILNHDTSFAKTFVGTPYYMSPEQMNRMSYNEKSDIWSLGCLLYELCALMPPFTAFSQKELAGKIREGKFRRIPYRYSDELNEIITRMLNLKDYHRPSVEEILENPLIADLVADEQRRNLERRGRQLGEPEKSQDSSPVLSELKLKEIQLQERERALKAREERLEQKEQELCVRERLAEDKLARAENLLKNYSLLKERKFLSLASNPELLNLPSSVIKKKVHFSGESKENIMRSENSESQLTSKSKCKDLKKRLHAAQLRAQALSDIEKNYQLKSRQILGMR
Summary of the method: (§2)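 Forty-kinase selectivity panel; each compound tested at a single 1 µM concentration in the presence of 1 mM ATP; result given as percent inhibition.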

[5] = target: T2, Serine/threonine-protein kinase Sgk1 (Homo sapiens) (UniProt O00141); experiment: Inhibition of recombinant human GST-tagged SGK1 expressed in baculovirus expression system at 1 uM relative to control; summary of the method: as §2
T2 sequence (whole entry): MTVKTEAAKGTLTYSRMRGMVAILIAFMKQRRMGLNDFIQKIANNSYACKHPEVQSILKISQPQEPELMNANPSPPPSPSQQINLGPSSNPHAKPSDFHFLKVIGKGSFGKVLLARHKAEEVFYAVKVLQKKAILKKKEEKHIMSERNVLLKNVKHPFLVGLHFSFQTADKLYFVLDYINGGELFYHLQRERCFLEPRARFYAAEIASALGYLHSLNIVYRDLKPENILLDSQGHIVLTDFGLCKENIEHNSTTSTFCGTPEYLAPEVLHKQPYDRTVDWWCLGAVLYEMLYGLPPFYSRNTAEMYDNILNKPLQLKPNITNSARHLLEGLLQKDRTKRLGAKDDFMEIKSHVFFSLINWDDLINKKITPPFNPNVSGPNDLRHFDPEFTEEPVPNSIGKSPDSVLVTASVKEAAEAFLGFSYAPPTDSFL

[6] = target: T3, Mitogen-activated protein kinase kinase kinase 5 (Homo sapiens) (UniProt Q99683); experiment: Inhibition of recombinant full length human ASK1 expressed in HEK293/AP1-Luc cells assessed as reduction in autophosphorylation at Thr-838 residue at 10 uM after 30 mins by Western blot analysis; assay type: cell-based
T3 sequence (whole entry): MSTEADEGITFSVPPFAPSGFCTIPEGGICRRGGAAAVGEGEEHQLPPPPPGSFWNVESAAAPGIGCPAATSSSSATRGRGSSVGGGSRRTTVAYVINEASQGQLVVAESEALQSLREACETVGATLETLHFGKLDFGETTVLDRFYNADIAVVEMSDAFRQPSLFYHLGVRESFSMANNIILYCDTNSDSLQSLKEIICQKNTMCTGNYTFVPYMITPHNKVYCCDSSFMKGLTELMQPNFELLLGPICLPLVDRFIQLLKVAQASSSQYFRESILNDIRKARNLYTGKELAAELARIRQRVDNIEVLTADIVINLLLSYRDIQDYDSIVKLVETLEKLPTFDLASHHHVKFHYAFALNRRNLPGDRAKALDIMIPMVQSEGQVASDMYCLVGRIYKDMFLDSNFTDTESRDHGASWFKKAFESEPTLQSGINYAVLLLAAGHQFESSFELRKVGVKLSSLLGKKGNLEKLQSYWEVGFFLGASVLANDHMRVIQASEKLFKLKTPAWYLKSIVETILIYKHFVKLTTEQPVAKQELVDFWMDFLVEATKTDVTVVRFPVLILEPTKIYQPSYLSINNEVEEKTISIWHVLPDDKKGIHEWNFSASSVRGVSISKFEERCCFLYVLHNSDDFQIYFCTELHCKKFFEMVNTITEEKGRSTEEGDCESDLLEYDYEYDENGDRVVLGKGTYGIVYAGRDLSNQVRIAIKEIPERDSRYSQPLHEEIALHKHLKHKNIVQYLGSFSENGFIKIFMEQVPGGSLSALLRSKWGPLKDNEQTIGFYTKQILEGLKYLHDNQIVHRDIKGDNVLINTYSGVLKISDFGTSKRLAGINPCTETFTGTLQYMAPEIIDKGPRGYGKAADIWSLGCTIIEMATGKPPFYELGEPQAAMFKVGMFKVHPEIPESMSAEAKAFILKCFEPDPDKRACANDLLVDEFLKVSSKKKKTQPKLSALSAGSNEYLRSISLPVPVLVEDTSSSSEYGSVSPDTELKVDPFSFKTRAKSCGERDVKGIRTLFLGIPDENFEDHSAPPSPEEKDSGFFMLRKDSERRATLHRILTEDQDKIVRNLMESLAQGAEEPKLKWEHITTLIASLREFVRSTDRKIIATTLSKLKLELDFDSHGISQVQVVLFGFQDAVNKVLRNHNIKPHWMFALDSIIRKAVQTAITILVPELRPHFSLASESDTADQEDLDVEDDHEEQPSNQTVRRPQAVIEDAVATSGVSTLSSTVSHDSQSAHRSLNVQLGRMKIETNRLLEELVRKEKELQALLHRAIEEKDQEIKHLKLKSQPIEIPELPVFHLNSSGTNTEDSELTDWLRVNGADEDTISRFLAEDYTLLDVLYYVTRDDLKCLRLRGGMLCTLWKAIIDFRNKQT
Summary of the method: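 Stable HEK293/AP-1luc pools expressing wild-type or K709R full-length human ASK1 (or parental cells) plated in DMEM with 10% FBS, Geneticin and puromycin. Next day, washed in serum-free medium, then treated with 10 μM compound (final) at 37 °C for 30 min. Cells lysed in M-PER with protease/phosphatase inhibitors; protein by BCA; Western blot for ASK1, phospho-Thr838 ASK1 and α-tubulin.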

[7] = Clearance in rat at 1 mg/kg, iv by LC-MS/MS analysis; assay type: ADME, organism-based; settings: in vivo
Summary of the method: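 Rat, single 1 mg/kg intravenous dose.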

[8] = Oral bioavailability in rat at 5 mg/kg administered via gavage; assay type: ADME, organism-based; settings: in vivo; summary of the method: as §1

| SMILES | solubility thermodynamic [1] [µM] | bioavailability [2] [%] | CLH [3] [µL/min/1e6 cells] | inhibition [4] [%] | inhibition [5] [%] | inhibition [6] | clearance [7] [mL/min/kg] | bioavailability [8] [%] |
| --- | --- | --- | --- | --- | --- | --- | --- | --- |
| COc1ccc(S(C)(=O)=O)cc1C(=O)Nc1cccc(-c2nncn2C(C)C)n1 | 5 (≈ 2.08 µg/mL) | 8 | < 6 | 1 | 2 | Active | 41 |  |
| COc1cc(C)c(C(N)=O)cc1C(=O)Nc1cccc(-c2nncn2C(C)C)n1 |  |  |  |  | -2 |  |  |  |
| COc1ccc(C(N)=O)cc1C(=O)Nc1cccc(-c2nncn2C(C)C)n1 |  |  |  |  | -9 |  |  |  |
| COc1cc(C)c(S(N)(=O)=O)cc1C(=O)Nc1cccc(-c2nncn2C(C)C)n1 |  |  |  | 0 | 1 |  |  |  |
| COc1ccc(S(N)(=O)=O)cc1C(=O)Nc1cccc(-c2nncn2C(C)C)n1 | 1.2 (≈ 0.5 µg/mL) |  | < 6 | -3 |  |  | 35 | < 1 |
| COc1cc(C)c(S(C)(=O)=O)cc1C(=O)Nc1cccc(-c2nncn2C(C)C)n1 |  |  |  |  | 1 |  |  |  |
